In one series the target is T1, Acetylcholinesterase (Mus musculus, UniProt P21836).
T1 sequence (P21836 whole entry): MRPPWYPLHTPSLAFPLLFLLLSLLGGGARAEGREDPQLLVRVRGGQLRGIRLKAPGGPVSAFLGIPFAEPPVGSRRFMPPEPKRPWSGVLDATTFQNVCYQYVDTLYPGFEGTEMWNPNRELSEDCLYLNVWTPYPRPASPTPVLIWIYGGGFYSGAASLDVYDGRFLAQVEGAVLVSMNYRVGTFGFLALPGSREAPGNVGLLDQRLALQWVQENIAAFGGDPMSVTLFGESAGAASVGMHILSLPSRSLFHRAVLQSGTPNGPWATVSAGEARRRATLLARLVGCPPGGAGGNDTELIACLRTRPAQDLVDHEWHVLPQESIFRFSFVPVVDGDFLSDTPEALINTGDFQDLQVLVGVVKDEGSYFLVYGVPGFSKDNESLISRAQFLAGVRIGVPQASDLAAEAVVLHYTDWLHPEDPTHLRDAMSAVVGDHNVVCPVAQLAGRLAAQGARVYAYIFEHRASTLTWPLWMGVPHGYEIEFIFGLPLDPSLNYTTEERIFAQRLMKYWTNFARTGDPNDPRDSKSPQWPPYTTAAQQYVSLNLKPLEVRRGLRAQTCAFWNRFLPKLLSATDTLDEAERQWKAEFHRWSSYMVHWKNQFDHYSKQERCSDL
Put plainly: Inhibition of mouse brain AChE using acetylthiocholine iodide as substrate measured after 30 mins by Ellman's method. The conditions noted are these: read-out: IC50.

For the next series, the system named is BuChE. Kind of series: Selectivity index, ratio of CC50 for human SH-SY5Y cells IC50 for mouse plasma BuChE. It is filed as toxicity. In a few lines: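 SI is CC50 in SH-SY5Y divided by BuChE IC50. […] For IC50, mouse plasma BuChE was preincubated 30 min at 37 °C with DTNB and compound in 0.05 M PBS pH 8.0. Butyrylthiocholine iodide was added and A412 read; IC50 taken from log concentration–inhibition curves.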

Series [1] has as its system BV-2. Kind of series: Antiinflammatory activity in mouse BV2 cells assessed as reduction in LPS-induced IL-6 production at 10 uM pretreated for 1 hr followed by LPS challenge and measured after 24 hrs by ELISA assay. It is filed as functional, cell-based. Background: An ELISA detects its analyte on a solid surface through an enzyme-linked reagent.
Series [2] concerns BV-2. Kind of series: Antiinflammatory activity in mouse BV2 cells assessed as reduction in LPS-induced TNF-alpha production at 10 uM pretreated for 1 hr followed by LPS challenge and measured after 24 hrs by ELISA assay. It is filed as functional, cell-based.
The subject of the next series is AChE. Kind of series: Selectivity index, ratio of CC50 for human SH-SY5Y cells to IC50 for inhibition of mouse brain AChE.
The nature of series [3]: AUC (0 to t) in ICR mouse at 30 mg/kg, po measured upto 48 hrs by LCMS/MS method. Conditions: in vivo. Further details: time < 48 hr, dose 30 mg/kg, route oral. It is filed as ADME, organism-based.
Series [4] is described as follows: Half life in ICR mouse at 30 mg/kg, po measured upto 48 hrs by LCMS/MS method. The class given is ADME, organism-based. Conditions: in vivo.
A short description of series [5]: Acute toxicity ICR mouse assessed as effect on drinking behavior at 0 to 1000 mg/kg, po measured up to 14 days. The class given is organism-based. The conditions noted are these: in vivo, 336 h. The essentials: (§1)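 Male ICR mice (22 days, 20–22 g), n = 5 per group, chow and water ad libitum, 12 h light/dark cycle. Single oral dose of 0, 100, 200, 500 or 1000 mg/kg in 0.5% CMC-Na. Observed continuously for the first 4 h, intermittently over the next 24 h, then occasionally to 14 days. Euthanized on day 14.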

Series [6] can be described thus: AUC (0 to infinity) in ICR mouse at 30 mg/kg, po measured upto 48 hrs by LCMS/MS method. It is filed as ADME, organism-based. Details: dose 30 mg/kg, time infinity, route oral. The conditions noted are these: in vivo.
A short description of series [7]: Acute toxicity ICR mouse assessed as induction of macroscopic abnormalities in heart at 0 to 1000 mg/kg, po measured after 14 days. It is filed as organism-based. The conditions noted are these: in vivo, 336 h. In a few lines: as §1
Series [8] is described as follows: Cytotoxicity in human SH-SY5Y cells assessed as reduction in cell viability after 72 hrs incubation by MTT assay. The conditions noted are these: SH-SY5Y cells.
Series [9] can be described thus: Antioxidant activity assessed as AAPH radical scavenging activity preincubated for 15 mins with fluorescein before AAPH addition and recorded every 2 mins for 160 mins by ORAC-FL assay. The class given is functional. In a few lines:
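ORAC-FL assay in 75 mM PBS, pH 7.4. Compound was preincubated with fluorescein (20 nM final) for 15 min at 37 °C, then AAPH (18 mM final) was added. Fluorescence (ex 460/em 520 nm) was read every 2 min for 160 min. Net area under the decay curve, blank-normalized, is expressed as µM Trolox equivalents per µM compound. Duplicates, ≥3 independent assays.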

The subject of series [10] is Mus musculus. Kind of series: Antialzheimer activity in ICR mouse model of scopolamine-induced cognitive deficit assessed as scopolamine-induced latency time at 10 to 30 mg/kg, po treated for 1 hr followed by scopolamine challenge for 30 mins by step-down passive avoidance test (reference value: 5 secs). The class given is functional. In a few lines:
(§2)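 ICR mice, six weeks old, 18-22 g, either sex, n = 15/group. […] Step-down test used foot shock of 20 V, 0.5 mA, 2 s, with a training trial and a test 24 h later. Read-outs were latency to first step-down and number of shocks in 5 min. Mean ± SEM.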

Series [11] relates to Mus musculus. Kind of series: Effect on error times in ICR mouse model of scopolamine-induced cognitive deficit during training stage at 10 to 30 mg/kg, po treated for 1 hr followed by scopolamine challenge for 30 mins by step-down passive avoidance test. The class given is ADME, organism-based. Conditions: in vivo. The essentials:
as §2

Series [12] in a line: Acute toxicity ICR mouse assessed as induction of abnormal behavior at 0 to 1000 mg/kg, po measured up to 14 days. The class given is organism-based. Conditions: in vivo, 336 h. In a few lines: as §1
The target in series [13] is T2, Histamine H3 receptor (Homo sapiens, UniProt Q9Y5N1). Put plainly: Inhibition of human H3R expressed in methylhistamine-induced human H3-bla U2OS cells at 10 uM incubated for 30 mins by beta-lactamase complementation technology relative to control. The class given is cell-based.
Series [14] in a line: Acute toxicity ICR mouse assessed as mortality at 0 to 1000 mg/kg, po measured up to 14 days. The class given is organism-based. Conditions: in vivo, 336 h. The essentials:
as §1

For series [15], the target named is T2, Histamine H3 receptor. Kind of series: Inhibition of human H3R expressed in methylhistamine-induced human H3-bla U2OS cells incubated for 30 mins by beta-lactamase complementation technology. The conditions noted are these: read-out: IC50. It is filed as cell-based. In a few lines:
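H3-bla U2OS cells co-express human H3R-Gal4-VP16 (TEV site) and β-arrestin/TEV protease with a UAS-β-lactamase reporter. IC50 came from log concentration-inhibition curves. Triplicates, three independent experiments.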

Series [16] can be described thus: Acute toxicity ICR mouse assessed as effect on eating behavior at 0 to 1000 mg/kg, po measured up to 14 days. The conditions noted are these: in vivo, 336 h. The class given is organism-based. The essentials:
as §1

The nature of series [17]: Cmax in ICR mouse brain at 30 mg/kg, po measured after 40 mins by LCMS/MS method. Further details: dose 30 mg/kg, route oral. The class given is ADME, organism-based. In a few lines:
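ICR mice got a single oral dose of 30 mg/kg. At 40 min they were sacrificed and plasma and brain collected. Compound in both was quantified by LC-MS/MS. Log BB is the log of the brain-to-blood concentration ratio. Methods state n = 5, table footnote n = 6. Mean ± SEM.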

A short description of series [18]: Tmax in ICR mouse at 30 mg/kg, po measured upto 48 hrs by LCMS/MS method. The class given is ADME, organism-based. Conditions: in vivo.
Series [19] in a line: Acute toxicity ICR mouse assessed as effect on body weight change at 0 to 1000 mg/kg, po measured up to 14 days. Conditions: in vivo, 336 h. It is filed as organism-based. The essentials: as §1

The source of these data is ChEMBL document CHEMBL4433203, “Design, synthesis, and evaluation of isoflavone analogs as multifunctional agents for the treatment of Alzheimer's disease” (Eur J Med Chem, 2019).

The structures appear in SMILES notation. Activity calls are given as the source filed them. The rule behind the calls is not given here.

T2 sequence (Q9Y5N1 whole entry): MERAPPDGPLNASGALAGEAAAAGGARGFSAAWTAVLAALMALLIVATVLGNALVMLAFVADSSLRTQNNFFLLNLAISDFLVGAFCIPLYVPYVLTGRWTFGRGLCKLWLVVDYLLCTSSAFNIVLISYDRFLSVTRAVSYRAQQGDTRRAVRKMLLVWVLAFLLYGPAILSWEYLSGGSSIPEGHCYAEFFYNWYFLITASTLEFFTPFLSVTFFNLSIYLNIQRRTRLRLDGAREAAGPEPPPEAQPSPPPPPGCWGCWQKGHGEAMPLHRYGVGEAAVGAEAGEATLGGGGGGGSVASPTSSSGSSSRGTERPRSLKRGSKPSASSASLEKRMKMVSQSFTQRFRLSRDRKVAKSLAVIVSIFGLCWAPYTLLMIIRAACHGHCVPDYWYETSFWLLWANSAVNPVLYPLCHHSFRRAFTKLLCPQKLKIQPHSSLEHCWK

For orientation: IC50 means the concentration that gives 50% inhibition. A word on the AUC(0-t): it is the area under the concentration-time curve up to a stated or last time point. A lower AUC(0-t) goes with low exposure. As usually defined, the half-life is how long it takes for the measured level to halve. A higher half-life goes with slow decline. By AUC(0-inf) is commonly meant total exposure, with the tail of the curve extrapolated. Lower therefore signals low exposure. As a reminder, the CC50 is the concentration that lowers cell viability or growth by half. In general, inhibition refers to the drop in the measured response relative to a control, in per cent. Read a low inhibition as little suppression. For orientation: Cmax means the maximum level reached in the sampled fluid or tissue. By Tmax is commonly meant the time at which the peak concentration occurs. Turning to `CCN(C)CCCCOc1ccc2c(=O)c(-c3ccc(OCCN4CCCCC4)cc3)coc2c1`, the IC50 on Acetylcholinesterase stood at 81 nM; at Histamine H3 receptor [15] it was 270 nM. Moreover, the selectivity ratio in the series with BuChE is more than 34.6; with AChE, more than 1230. Also, the result in the series with BV-2 [1] and in the series on BV-2 [2] was Active. Further, the AUC(0-t) at 48 h in series [3] turned out to be 325 ng·h/mL. The molecule further showed a half-life in series [4] of 13.9 h. In addition, the Activity result in [5] is “Non-Toxic”; in [7] it was “Non-Toxic”; in [9], 0.01 equiv/µM; with Mus musculus [11], “Non-Toxic”; in [12], “Non-Toxic”; in [14], “Non-Toxic”. The Activity entry in series [16] and in [19] was “Non-Toxic” in each case. This molecule also showed an AUC(0-inf) in [6] of 352 ng·h/mL. The CC50 at 72 h in series [8] was more than 100000 nM. Also, in the series on Mus musculus [10], the Time stood at 53 s. Moreover, the inhibition on Histamine H3 receptor [13] is 75.2%. This molecule also came in with a Cmax in series [17] of 762 ng/mL. For the same molecule, the Tmax in [18] turned out to be 0.65 h.
